Experimental data as given in PMC5689068 (ACS chemical neuroscience, 2016).
Like-named read-outs stand apart in the source and are kept apart here. Where a SMILES comes first, the peptide text is derived from it. [ ]: non-standard residue; d: D form. Oic = O=C(O)[C@@H]1C[C@@H]2CCCC[C@@H]2N1; dTic = O=C(O)[C@H]1Cc2ccccc2CN1; 2Thi = N[C@@H](Cc1cccs1)C(=O)O; Nle = CCCC[C@H](N)C(=O)O; Orn = NCCC[C@H](N)C(=O)O

Tests used:
[1] = target: BK receptors; test: Radioligand competition binding assay with [3H]BK in rat brain membranes; conditions: for log[IC50], BK receptors, [3H]BK / IC50: pH 6.8, rat brain membranes, 1 nM [3H]BK; for IC50: read-out: IC50, BK receptors, [3H]BK; for affinity at the BK receptors (in words): D-amino acid substitutions
[2] = target: BK receptors; conditions: competition assay using 1 nM [3H]DALKD, cited from earlier work
[3] = In vitro stability in rat plasma; type: in vitro ADME; conditions: for half-life / remaining at 24 h, 10 mg/mL / remaining at 120 h, 10 mg/mL: rat; for half-life: plasma, t1/2 in rat plasma, 37 °C
[4] = tested on: SNL rats; test: Hypersensitivity tests in L5/L6 spinal nerve ligation; type: in vivo, rat; conditions: i.th.
Outline: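 L5/L6 spinal nerve-ligated male Sprague-Dawley rats (250–300 g, nonfasted) with lumbar-level i.th. catheters received test compound or vehicle at 3 nmol/5 µL i.th. Tactile paw withdrawal thresholds were measured against baseline and post-SNL values with von Frey filaments (up-down method, Dixon analysis) every 20 min up to 120 min after injection. One-way ANOVA, significance at p ≤ 0.05.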

[5] = tested on: naïve rats; test: von Frey filament and Infra-Red tests in naïve rats; type: in vivo, rat
Outline: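 Nonfasted male Sprague-Dawley rats (250–300 g) carried i.th. catheters placed through the atlanto-occipital membrane to lumbar level under ketamine/xylazine (80/12 mg/kg i.p.). Naïve rats received Dyn A-(2–13) with or without test compound (3 nmol/5 µL i.th.). Tests were run every 20 min up to 120 min. Infrared paw withdrawal latency was calibrated to ~20 s on the uninjured paw; von Frey thresholds used the up-down/Dixon method. One-way ANOVA, p ≤ 0.05.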

[6] = In vitro stability in human plasma; type: in vitro ADME; conditions: human plasma; for Intact (%): after a 24 h incubation; for remaining at 24 h, 10 mg/mL: human
Outline: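 Test compound stock (50 mg/mL in water) was diluted 5-fold into lithium-heparin human plasma and incubated at 37 °C. Samples were taken at 1, 2, 4, 6, 12 and 24 h, quenched with EtOH and centrifuged. Supernatant was run on C-18 RP-HPLC (10–90% acetonitrile, 40 min). t1/2 = 0.693/b, where b is the slope of ln(fraction parent remaining) versus time. Three independent experiments.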

[7] = calculated from a 5 day stability test
[8] = i.th. co-administration 3 nmol/5 μL with Dyn A-(2–13) 3 nmol

Compound	log[IC50], BK receptors, [3H]BK [1]	IC50 [1]	half-life ([3]; 24 h study)	remaining at 24 h, 10 mg/mL ([3]; rat plasma)	other results
CCCC[C@H](NC(=O)[C@@H](N)Cc1ccccc1)C(=O)N[C@@H](CCCNC(=N)N)C(=O)N[C@H](C(=O)N[C@@H](CCCNC(=N)N)C(=O)N1CCC[C@H]1C(=O)N[C@@H](CCCCN)C(=O)O)[C@@H](C)CC [compound 2, H-Phe-Nle-Arg-Ile-Arg-Pro-Lys-OH]	−6.79 ± 0.10	160 nM			
CCCC[C@H](NC(=O)[C@H](CCCNC(=N)N)NC(=O)[C@H](CC(C)C)NC(=O)[C@@H](N)Cc1ccccc1)C(=O)N[C@@H](CCCNC(=N)N)C(=O)N1CCC[C@H]1C(=O)N[C@@H](CCCCN)C(=O)O [compound 3, H-Phe-Leu-Arg-Nle-Arg-Pro-Lys-OH] (H-FLR[Nle]RPK-OH)	−7.05 ± 0.09				
CCCC[C@H](NC(=O)[C@H](CCCNC(=N)N)NC(=O)[C@H](CCCC)NC(=O)[C@@H](N)Cc1ccccc1)C(=O)N[C@@H](CCCNC(=N)N)C(=O)N1CCC[C@H]1C(=O)N[C@@H](CCCNC(=N)N)C(=O)O [compound 4, H-Phe-Nle-Arg-Nle-Arg-Pro-Arg-OH] (H-F[Nle]R[Nle]RPR-OH)			72 min	0%	log[IC50], BK receptors [2]: −7.06 ± 0.10; IC50 ([2]; read-out: IC50, BK receptors): 86 nM
CCCC[C@H](NC(=O)[C@H](Cc1ccccc1)NC(C)=O)C(=O)N[C@@H](CCCNC(=N)N)C(=O)N[C@@H](CCCC)C(=O)N[C@@H](CCCNC(=N)N)C(=O)N1CCC[C@H]1C(=O)N[C@@H](CCCNC(=N)N)C(=O)O [compound 5, Ac-Phe-Nle-Arg-Nle-Arg-Pro-Arg-OH] (Ac-F[Nle]R[Nle]RPR-OH)			204 min	0%	
CC[C@H](C)[C@H](NC(=O)[C@H](CCCN)NC(=O)[C@H](CC(C)C)NC(=O)[C@@H](N)Cc1ccccc1)C(=O)N[C@@H](CCCN)C(=O)N1CCC[C@H]1C(=O)N[C@@H](CCCN)C(=O)O [compound 6, H-Phe-Leu-Orn-Ile-Orn-Pro-Orn-OH] (H-FL[Orn]I[Orn]P[Orn]-OH)	−6.29 ± 0.12	510 nM			
CC[C@H](C)[C@H](NC(=O)[C@H](CCCNC(=N)N)NC(=O)[C@H](CC(C)C)NC(=O)[C@@H](N)Cc1ccccc1)C(=O)N[C@@H](CCCNC(=N)N)C(=O)N1Cc2ccccc2C[C@@H]1C(=O)N[C@@H](CCCCN)C(=O)O [compound 8, H-Phe-Leu-Arg-Ile-Arg-D-Tic-Lys-OH] (H-FLRIR[dTic]K-OH)		> 10000 nM			
CC[C@H](C)[C@H](NC(=O)[C@H](CCCNC(=N)N)NC(=O)[C@H](CC(C)C)NC(=O)[C@@H](N)Cc1ccccc1)C(=O)N[C@@H](CCCNC(=N)N)C(=O)N1[C@H](C(=O)N[C@@H](CCCCN)C(=O)O)C[C@@H]2CCCC[C@@H]21 [compound 10, H-Phe-Leu-Arg-Ile-Arg-Oic-Lys-OH] (H-FLRIR[Oic]K-OH)	−5.82 ± 0.10	1500 nM			
CC[C@H](C)[C@H](NC(=O)[C@H](CCCNC(=N)N)NC(=O)[C@H](CC(C)C)NC(=O)[C@@H](N)Cc1ccccc1)C(=O)N[C@@H](CCCNC(=N)N)C(=O)N1CCC[C@H]1C(=O)N[C@H](CCCCN)C(=O)O [compound 11, H-Phe-Leu-Arg-Ile-Arg-Pro-D-Lys-OH]	−6.03 ± 0.14	830 nM		0%	
CC[C@H](C)[C@H](NC(=O)[C@H](CCCNC(=N)N)NC(=O)[C@H](CC(C)C)NC(=O)[C@@H](N)Cc1ccccc1)C(=O)N[C@@H](CCCNC(=N)N)C(=O)N1CCC[C@@H]1C(=O)N[C@@H](CCCCN)C(=O)O [compound 12, H-Phe-Leu-Arg-Ile-Arg-D-Pro-Lys-OH]		> 10000 nM			
CC[C@H](C)[C@H](NC(=O)[C@H](CCCNC(=N)N)NC(=O)[C@H](CC(C)C)NC(=O)[C@@H](N)Cc1ccccc1)C(=O)N[C@H](CCCNC(=N)N)C(=O)N1CCC[C@H]1C(=O)N[C@@H](CCCCN)C(=O)O [compound 13, H-Phe-Leu-Arg-Ile-D-Arg-Pro-Lys-OH]	−5.23 ± 0.12	5900 nM			
CC[C@@H](C)[C@@H](NC(=O)[C@H](CCCNC(=N)N)NC(=O)[C@H](CC(C)C)NC(=O)[C@@H](N)Cc1ccccc1)C(=O)N[C@@H](CCCNC(=N)N)C(=O)N1CCC[C@H]1C(=O)N[C@@H](CCCCN)C(=O)O [compound 14, H-Phe-Leu-Arg-D-Ile-Arg-Pro-Lys-OH]		> 10000 nM	198 min	0%	
CC[C@H](C)[C@H](NC(=O)[C@@H](CCCNC(=N)N)NC(=O)[C@H](CC(C)C)NC(=O)[C@@H](N)Cc1ccccc1)C(=O)N[C@@H](CCCNC(=N)N)C(=O)N1CCC[C@H]1C(=O)N[C@@H](CCCCN)C(=O)O [compound 15, H-Phe-Leu-D-Arg-Ile-Arg-Pro-Lys-OH]	−6.51 ± 0.19	310 nM	1860 min	62 ± 25%	
CC[C@H](C)[C@H](NC(=O)[C@H](CCCNC(=N)N)NC(=O)[C@@H](CC(C)C)NC(=O)[C@@H](N)Cc1ccccc1)C(=O)N[C@@H](CCCNC(=N)N)C(=O)N1CCC[C@H]1C(=O)N[C@@H](CCCCN)C(=O)O [compound 16, H-Phe-D-Leu-Arg-Ile-Arg-Pro-Lys-OH]	−6.90 ± 0.23	130 nM		99 ± 9%	nerve injury-related tactile hypersensitivity [4]: modulated; increase in stability in plasma compared to that of 1 [3]: 229 fold; Intact (%) ([3]; rat plasma, after a 24 h incubation): more than 95%; half-life [3, 7]: 9600 min; remaining at 120 h, 10 mg/mL ([3]; rat plasma): 66%; Dyn A-(2–13)-induced tactile hypersensitivity (von Frey filament test) [5, 8]: blocked; Dyn A-(2–13)-induced thermal hypersensitivity (Infra-Red test) [5, 8]: blocked; time of maximal paw withdrawal threshold and latency after injection ([5]; i.th., 3 nmol/5 μL): 40 min; Intact (%) [6]: more than 95%; remaining at 24 h, 10 mg/mL [6]: 99 ± 10%
CC[C@H](C)[C@H](NC(=O)[C@H](CCCNC(=N)N)NC(=O)[C@H](CC(C)C)NC(=O)[C@H](N)Cc1ccccc1)C(=O)N[C@@H](CCCNC(=N)N)C(=O)N1CCC[C@H]1C(=O)N[C@@H](CCCCN)C(=O)O [compound 17, H-D-Phe-Leu-Arg-Ile-Arg-Pro-Lys-OH]	−6.60 ± 0.14	250 nM	1140 min	44 ± 12%	
CC[C@H](C)[C@H](NC(=O)[C@@H](CCCNC(=N)N)NC(=O)[C@H](CC(C)C)NC(=O)[C@H](N)Cc1ccccc1)C(=O)N[C@@H](CCCNC(=N)N)C(=O)N1CCC[C@H]1C(=O)N[C@@H](CCCCN)C(=O)O [compound 18, H-D-Phe-Leu-D-Arg-Ile-Arg-Pro-Lys-OH]		> 10000 nM			affinity at the BK receptors (in words) [1]: completely abolished affinity
CC[C@H](C)[C@H](NC(=O)[C@H](CCCNC(=N)N)NC(=O)[C@@H](CC(C)C)NC(=O)[C@H](N)Cc1ccccc1)C(=O)N[C@@H](CCCNC(=N)N)C(=O)N1CCC[C@H]1C(=O)N[C@@H](CCCCN)C(=O)O [compound 19, H-D-Phe-D-Leu-Arg-Ile-Arg-Pro-Lys-OH]		> 10000 nM			affinity at the BK receptors (in words) [1]: completely abolished affinity
CC[C@H](C)[C@H](NC(=O)[C@H](CCCNC(=N)N)NC(=O)[C@H](CC(C)C)NC(=O)[C@H](Cc1ccccc1)NC)C(=O)N[C@@H](CCCNC(=N)N)C(=O)N1CCC[C@H]1C(=O)N[C@@H](CCCCN)C(=O)O [compound 20, H-NMePhe-Leu-Arg-Ile-Arg-Pro-Lys-OH]	−6.06 ± 0.14	870 nM	900 min	31 ± 11%	
CC[C@H](C)[C@H](NC(=O)[C@H](CCCNC(=N)N)NC(=O)[C@H](CC(C)C)N(C)C(=O)[C@@H](N)Cc1ccccc1)C(=O)N[C@@H](CCCNC(=N)N)C(=O)N1CCC[C@H]1C(=O)N[C@@H](CCCCN)C(=O)O [compound 21, H-Phe-NMeLeu-Arg-Ile-Arg-Pro-Lys-OH]			> 240000 min	100 ± 16%	half-life [3, 7]: 3900 min; remaining at 120 h, 10 mg/mL ([3]; rat plasma): 31%; Intact (%) [6]: more than 95%; remaining at 24 h, 10 mg/mL [6]: 96 ± 5%
Dyn A-(2–13) [reference compound]					paw withdrawal latency (Infra-Red test) ([5]; i.th. injection 3 nmol, alone): reduced; paw withdrawal threshold (von Frey filament test) ([5]; i.th. injection 3 nmol, alone): reduced
H-FLRIR[2Thi]K-OH [compound 9]	−5.99 ± 0.20	1000 nM			
